This is an account of results in ChEMBL document CHEMBL3585278, “Effect of deuteration on metabolism and clearance of Nerispirdine (HP184) and AVE5638” (Bioorg Med Chem, 2015).

In series [1] the test system is Hepatocyte. The series can be described thus: Drug formation in human hepatocytes treated with Nerispirdine at 2 to 10 uM up to 24 hrs by LC-MS/MS analysis. It counts as ADME, cell-based. A digest of the protocol: (§1)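 Plated human hepatocytes (two preparations) were incubated with parent or d14 analogue at 2 or 10 µM. Aliquots taken at several times up to 24 h were assayed by LC–MS/MS for parent, N-depropylated metabolite and carboxylic acid metabolite. Clearance was expressed as mL/h per 10^6 cells.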

For series [2], the system named is Rattus norvegicus. The series can be described thus: In vivo drug formation in Sprague-Dawley rat treated with Nerispirdine at 20 mg/kg, po up to 48 hrs by LC-MS/MS analysis. It counts as ADME, organism-based. An outline of the steps: (§2)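 Male Sprague–Dawley rats, 5 per compound, were dosed orally at 20 mg/kg with parent or d14 analogue. Plasma collected at several times up to 48 h was analysed by LC–MS/MS for parent, N-depropylated metabolite and carboxylic acid metabolite, giving concentration–time profiles.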

Series [3] has as its system Liver microsome. Nature of the series: Drug formation in human liver microsomes treated with Nerispirdine at 5 uM up to 30 mins by LC-MS/MS analysis.
In series [4] the test system is Hepatocyte. The series can be described thus: Drug formation in human hepatocytes treated with (3-Fluoro-pyridin-4-yl)-(3-methyl-indol-1-yl)-propylamine-d14 at 2 to 10 uM up to 24 hrs by LC-MS/MS analysis. It counts as ADME, cell-based. An outline of the steps: as §1
Series [5] concerns Rattus norvegicus. The series can be described thus: In vivo drug formation in Sprague-Dawley rat treated with (3-Fluoro-pyridin-4-yl)-(3-methyl-indol-1-yl)-propylamine-d14 at 20 mg/kg, po up to 48 hrs by LC-MS/MS analysis. It is filed as ADME, organism-based. An outline of the steps: as §2
The subject of series [6] is Liver microsome. The series can be described thus: Drug formation in human liver microsomes treated with (3-Fluoro-pyridin-4-yl)-(3-methyl-indol-1-yl)-propylamine-d14 formation at 5 uM up to 30 mins by LC-MS/MS analysis.
Series [7] can be described thus: Tmax in Sprague-Dawley rat at 20 mg/kg, po by LC-MS/MS analysis. It is filed as ADME, organism-based. To be noted: in vivo. An outline of the steps: (§3)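 Male Sprague–Dawley rats (5 per compound) received 20 mg/kg orally of parent or d14 analogue. Plasma was sampled at several times up to 48 h and assayed by LC–MS/MS. Tmax is reported with a range; Cmax, AUClast, AUC and t1/2 were derived from plasma concentration–time data.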

Series [8] is described as follows: Cmax in Sprague-Dawley rat at 20 mg/kg, po by LC-MS/MS analysis. It is filed as ADME, organism-based. To be noted: in vivo. Details: dose 20 mg/kg, route oral. An outline of the steps:
as §3

Series [9] is described as follows: AUClast in Sprague-Dawley rat at 20 mg/kg, po by LC-MS/MS analysis. It counts as ADME, organism-based. Set-up: dose 20 mg/kg, route oral, time 0 - last. The settings on record: in vivo. A digest of the protocol: as §3
A short description of series [10]: AUC in Sprague-Dawley rat at 20 mg/kg, po by LC-MS/MS analysis. It is filed as ADME, organism-based. To be noted: in vivo. An outline of the steps:
as §3

Series [11] can be described thus: Half-life in Sprague-Dawley rat at 20 mg/kg, po by LC-MS/MS analysis. It is filed as ADME, organism-based. The settings on record: in vivo. A digest of the protocol:
as §3

Series [12] deals with Hepatocyte. The series can be described thus: Clearance in human hepatocytes at 2 uM measured per 10^6 cells up to 24 hrs by LC-MS/MS analysis. It counts as ADME, cell-based. An outline of the steps:
as §1

The test system of series [13] is Hepatocyte. The series can be described thus: Clearance in human hepatocytes at 10 uM measured per 10^6 cells up to 24 hrs by LC-MS/MS analysis. It is filed as ADME, cell-based. An outline of the steps: as §1
Series [14] concerns Liver microsome. Nature of the series: Clearance in human liver microsomes assessed as initial mean metabolism rate at 5 uM at protein concentration of 0.25 mg/ml measured per mg protein up to 30 mins by LC-MS/MS analysis. To be noted: 0.5 h. It is filed as ADME. A digest of the protocol:
(§4)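 Human liver microsomes at 0.25, 0.5 or 1 mg protein/mL were incubated with 5 µM substrate (parent or d14 analogue). Aliquots taken at several times up to 30 min were assayed by LC–MS/MS for parent and N-depropylated metabolite. Initial mean metabolism rate was given as nmol/min/mg protein.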
Background: Liver microsomes are vesicles of endoplasmic reticulum, rich in cytochrome P450 enzymes.

The subject of series [15] is Liver microsome. The series can be described thus: Clearance in human liver microsomes assessed as initial mean metabolism rate at 5 uM at protein concentration of 0.5 mg/ml measured per mg protein up to 30 mins by LC-MS/MS analysis. It counts as ADME. To be noted: 0.5 h. An outline of the steps: as §4
For series [16], the system named is Liver microsome. The series can be described thus: Clearance in human liver microsomes assessed as initial mean metabolism rate at 5 uM at protein concentration of 1 mg/ml measured per mg protein up to 30 mins by LC-MS/MS analysis. It counts as ADME. To be noted: 0.5 h. An outline of the steps: as §4
In series [17] the test system is Hepatocyte. Nature of the series: Drug metabolism in human hepatocytes assessed as N-(3-fluoropyridin-4-yl)-3-methyl-1H-indol-1-amine formation at 2 to 10 uM up to 24 hrs by LC-MS/MS analysis. It counts as ADME, cell-based. A digest of the protocol:
as §1

The subject of series [18] is Rattus norvegicus. The series can be described thus: In vivo drug metabolism in Sprague-Dawley rat assessed as N-(3-fluoropyridin-4-yl)-3-methyl-1H-indol-1-amine formation at 20 mg/kg, po up to 48 hrs by LC-MS/MS analysis. It is filed as ADME, organism-based. A digest of the protocol:
as §2

Series [19] deals with Rattus norvegicus. The series can be described thus: In vivo drug metabolism in Sprague-Dawley rat assessed as (3-Fluoro-pyridin-4-yl)-(3-methyl-indol-1-yl)-amine-d7 formation at 20 mg/kg, po up to 48 hrs by LC-MS/MS analysis. It is filed as ADME, organism-based. A digest of the protocol:
as §2

The subject of series [20] is Liver microsome. Nature of the series: Drug metabolism in human liver microsomes assessed as N-(3-fluoropyridin-4-yl)-3-methyl-1H-indol-1-amine formation at 5 uM up to 30 mins by LC-MS/MS analysis.
The test system of series [21] is Liver. Nature of the series: Drug metabolism in human liver S9 fraction assessed as metabolic reaction rate at 1 uM measured up to 3 hrs by LC-MS/MS analysis. It counts as ADME, subcellular. To be noted: s9, 3 h. A digest of the protocol:
(§5)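 Human liver S9 fraction, liver microsomes or hepatocytes were incubated with substrate or its deuterated analogue at 1 and 10 µM, with or without an NADPH-generating system. Substrate depletion over time was followed. Reaction rate was given as nmol/min/mg for S9 and microsomes, and nmol/min per 10^6 cells for hepatocytes.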

In series [22] the test system is Liver. Nature of the series: Drug metabolism in human liver S9 fraction assessed as metabolic reaction rate at 10 uM measured up to 3 hrs by LC-MS/MS analysis. It is filed as ADME, subcellular. To be noted: s9, 3 h. A digest of the protocol:
as §5

The test system of series [23] is Liver microsome. Nature of the series: Drug metabolism in human liver microsomes assessed as metabolic reaction rate at 1 uM measured up to 3 hrs by LC-MS/MS analysis. It counts as ADME. A digest of the protocol: as §5
The subject of series [24] is Liver microsome. Nature of the series: Drug metabolism in human liver microsomes assessed as metabolic reaction rate at 10 uM measured up to 3 hrs by LC-MS/MS analysis. It is filed as ADME. A digest of the protocol:
as §5

The subject of series [25] is Hepatocyte. The series can be described thus: Drug metabolism in human hepatocytes assessed as metabolic reaction rate at 1 uM measured per 10^6 cells up to 3 hrs by LC-MS/MS analysis. It is filed as ADME, cell-based. A digest of the protocol:
as §5

The subject of series [26] is Hepatocyte. The series can be described thus: Drug metabolism in human hepatocytes assessed as metabolic reaction rate at 10 uM measured per 10^6 cells up to 3 hrs by LC-MS/MS analysis. It counts as ADME, cell-based. An outline of the steps:
as §5

Series [27] relates to Hepatocyte. The series can be described thus: Drug metabolism in human hepatocytes assessed as 1-(3-fluoropyridin-4-ylamino)-1H-indole-3-carboxylic acid formation at 2 to 10 uM up to 24 hrs by LC-MS/MS analysis. It is filed as ADME, cell-based. A digest of the protocol: as §1
For series [28], the system named is Hepatocyte. Nature of the series: Drug metabolism in human hepatocytes assessed as 1-(3-fluoropyridin-4-ylamino)-1H-indole-3-carboxylic acid-d4 formation at 2 to 10 uM up to 24 hrs by LC-MS/MS analysis. It counts as ADME, cell-based. A digest of the protocol: as §1
The subject of series [29] is Rattus norvegicus. Nature of the series: In vivo drug metabolism in Sprague-Dawley rat assessed as 1-(3-fluoropyridin-4-ylamino)-1H-indole-3-carboxylic acid formation at 20 mg/kg, po up to 48 hrs by LC-MS/MS analysis. It is filed as ADME, organism-based. A digest of the protocol: as §2
Series [30] deals with Rattus norvegicus. The series can be described thus: In vivo drug metabolism in Sprague-Dawley rat assessed as 1-(3-fluoropyridin-4-ylamino)-1H-indole-3-carboxylic acid-d4 formation at 20 mg/kg, po up to 48 hrs by LC-MS/MS analysis. It is filed as ADME, organism-based. A digest of the protocol:
as §2

Series [31] relates to Liver microsome. Nature of the series: Drug metabolism in human liver microsomes assessed as 1-(3-fluoropyridin-4-ylamino)-1H-indole-3-carboxylic acid-d4 formation at 5 uM up to 30 mins by LC-MS/MS analysis.

For `Cc1cn(Nc2ccncc2F)c2ccccc12`, the Drug metabolism entry in the series with Hepatocyte [1], in the series with Rattus norvegicus [2] and in the series with Liver microsome [3] was “metabolite_detected” each time.
For `[2H]c1cc2c(C(=O)O)c([2H])n(Nc3ccncc3F)c2c([2H])c1[2H]`, the Drug metabolism entry in the series on Hepatocyte [4] and in the series on Rattus norvegicus [5] was “metabolite_detected” each time.
Turning to `[2H]c1cc2c(C([2H])([2H])[2H])c([2H])n(Nc3ccncc3F)c2c([2H])c1[2H]`, the Drug metabolism entry in the series with Hepatocyte [4], with Rattus norvegicus [5] and in the series on Liver microsome [6] was “metabolite_detected” throughout.
As for `CCCN(c1ccncc1F)n1cc(C)c2ccccc21` [NERISPIRDINE], the Tmax (as a rule, the time at which the peak concentration occurs) in series [7] is 1 h. Also, the peak concentration (Cmax) – broadly, the maximum level reached in the sampled fluid or tissue – in [8] came to 822 ng/mL. Further, in [9], the AUC(0-t) (in general, exposure summed from dosing to a finite time, without extrapolation to infinity) turned out to be 4070 ng·h/mL. Further, in series [10], the AUC (as a rule, the area under the concentration-time curve, a measure of exposure) came to 4180 ng·h/mL. For the same molecule, the half-life – broadly, the time in which the quantity being followed falls by half – in series [11] was 10.2 h. Further, the figures for the CLint in the series with Hepatocyte [12] and with Hepatocyte [13] were 0.415 mL/h/10^6 cells and 0.2 mL/h/10^6 cells, respectively. For the same molecule, the metabolism rate in the series on Liver microsome [14] is 1.15 nmol/min/mg. Besides, the metabolic rate came to 0.346 nmol/min/mg in the series on Liver microsome [15] and 0.253 nmol/min/mg in the series with Liver microsome [16]. Moreover, the Drug metabolism result with Hepatocyte [17], with Rattus norvegicus [18], with Rattus norvegicus [19] and with Liver microsome [20] was “metabolite_detected” throughout.
`[2H]C([2H])(N)c1cccc(C2CCN(C(=O)c3ccc(C#Cc4ccccc4F)o3)CC2)c1`: the Drug metabolism in the series with Liver [21] worked out at 0.0081 nmol/min/mg; in the series with Liver [22], 0.0043 nmol/min/mg; with Liver microsome [23], 0.0048 nmol/min/mg; in the series on Liver microsome [24], 0.0045 nmol/min/mg; in the series with Hepatocyte [25] it was 0.0143 nmol/min/10^6 cells; with Hepatocyte [26] it was 0.0081 nmol/min/10^6 cells.
`O=C(O)c1cn(Nc2ccncc2F)c2ccccc12`: the Drug metabolism entry with Hepatocyte [1] and in the series with Rattus norvegicus [2] was “metabolite_detected” in each case.
With `[2H]c1cc2c(C([2H])([2H])[2H])c([2H])n(N(c3ccncc3F)C([2H])([2H])C([2H])([2H])C([2H])([2H])[2H])c2c([2H])c1[2H]`, the time of peak concentration (Tmax) in series [7] came out at 0.5 h. Further, the highest concentration (Cmax) in [8] was 971 ng/mL. Further, the AUC(0-t) in [9] turned out to be 3670 ng·h/mL. This molecule also came in with an exposure (AUC) in [10] of 3800 ng·h/mL. In series [11], the half-life was 11.1 h. In addition, the CLint in the series on Hepatocyte [12] was determined as 0.572 mL/h/10^6 cells; with Hepatocyte [13], 0.196 mL/h/10^6 cells. Besides, the metabolism rate in the series on Liver microsome [14] was determined as 0.42 nmol/min/mg. Further, the metabolic rate was 0.638 nmol/min/mg in the series with Liver microsome [15] and 0.217 nmol/min/mg with Liver microsome [16]. The Drug metabolism entry in the series with Hepatocyte [27] is “metabolite_detected”; in the series on Hepatocyte [28], “metabolite_detected”; in the series on Rattus norvegicus [29], “metabolite_detected”; in the series with Rattus norvegicus [30] it was “metabolite_detected”; with Liver microsome [31], “metabolite_notdetected”.
For `NCc1cccc(C2CCN(C(=O)c3ccc(C#Cc4ccccc4F)o3)CC2)c1`, the Drug metabolism in the series on Liver [21] worked out at 0.0219 nmol/min/mg; with Liver [22], 0.0238 nmol/min/mg; in the series on Liver microsome [23], 0.0201 nmol/min/mg; in the series on Liver microsome [24], 0.0215 nmol/min/mg; in the series with Hepatocyte [25], 0.0143 nmol/min/10^6 cells; with Hepatocyte [26], 0.016 nmol/min/10^6 cells.
